Results taken from ChEMBL document CHEMBL1944596, “7,8-dichloro-1-oxo-β-carbolines as a versatile scaffold for the development of potent and selective kinase inhibitors with unusual binding modes” (J Med Chem, 2012).

Legend:
MV4-11 = experiment: Growth inhibition of human MV4-11 cells after 48 hrs by WST-1 assay; format: functional, cell-based; conditions: MV4-11, 48 h
Outline: (§1)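 Compound (0–10 μM) added to the culture medium and incubated 48 h. Proliferation and viability read by WST-1 reagent. Survival expressed as percentage of control cultures and IC50 derived by curve fitting.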

MOLM-13 = experiment: Growth inhibition of human MOLM13 cells after 48 hrs by WST-1 assay; format: functional, cell-based; conditions: MOLM-13, 48 h
Outline: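 Inhibitor at 0–10 μM added to the culture medium for 48 h. Proliferation and viability were read with WST-1 reagent. Survival was expressed as a percentage of control cultures, and IC50 was fitted from the concentration series.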

[1] = Growth inhibition of human SEM cells after 48 hrs by WST-1 assay; format: functional, cell-based; outline: as §1
K562 = experiment: Growth inhibition of human K562 cells after 48 hrs by WST-1 assay; format: functional, cell-based; conditions: K562, 48 h; outline: as §1
[2] = Growth inhibition of human RS4:11 cells after 48 hrs by WST-1 assay; format: functional, cell-based; conditions: RS4-11, 48 h; outline: as §1
[3] = target: Dual specificity protein kinase CLK4 (Homo sapiens) (UniProt Q9HAZ1); experiment: Binding affinity to CLK4 assessed as change in thermal denaturation at 10 uM by thermal stability shift assay
Outline: (§2)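 Each compound was screened across a kinase panel by thermal stability shift assay. The read-out was the shift in protein melting temperature (ΔTm, in °C) relative to the unliganded kinase. A ΔTm of 4.0 °C served as the hit cutoff.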

[4] = target: Casein kinase II subunit alpha' (Homo sapiens) (UniProt P19784); experiment: Binding affinity to CK2alpha2 assessed as change in thermal denaturation at 10 uM by thermal stability shift assay; outline: as §2
[5] = target: T1, Serine/threonine-protein kinase 17A (Homo sapiens) (UniProt Q9UEE5); experiment: Binding affinity to DRAK1 assessed as change in thermal denaturation at 10 uM by thermal stability shift assay; outline: as §2
T1 sequence (whole entry): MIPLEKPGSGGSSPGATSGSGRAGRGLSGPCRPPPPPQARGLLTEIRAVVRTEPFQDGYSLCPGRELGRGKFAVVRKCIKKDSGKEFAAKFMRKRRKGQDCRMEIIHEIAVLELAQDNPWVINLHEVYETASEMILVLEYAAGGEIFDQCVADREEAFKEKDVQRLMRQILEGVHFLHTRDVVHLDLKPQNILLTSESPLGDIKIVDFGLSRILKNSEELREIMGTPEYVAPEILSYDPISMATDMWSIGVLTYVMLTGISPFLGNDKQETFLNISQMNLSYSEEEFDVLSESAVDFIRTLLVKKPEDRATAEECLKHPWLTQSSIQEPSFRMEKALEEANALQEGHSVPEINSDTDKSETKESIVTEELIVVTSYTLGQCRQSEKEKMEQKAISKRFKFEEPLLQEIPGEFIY

[6] = target: T2, Myosin light chain kinase family member 4 (Homo sapiens) (UniProt Q86YV6); experiment: Binding affinity to SGK085 assessed as change in thermal denaturation at 10 uM by thermal stability shift assay; outline: as §2
T2 sequence (whole entry): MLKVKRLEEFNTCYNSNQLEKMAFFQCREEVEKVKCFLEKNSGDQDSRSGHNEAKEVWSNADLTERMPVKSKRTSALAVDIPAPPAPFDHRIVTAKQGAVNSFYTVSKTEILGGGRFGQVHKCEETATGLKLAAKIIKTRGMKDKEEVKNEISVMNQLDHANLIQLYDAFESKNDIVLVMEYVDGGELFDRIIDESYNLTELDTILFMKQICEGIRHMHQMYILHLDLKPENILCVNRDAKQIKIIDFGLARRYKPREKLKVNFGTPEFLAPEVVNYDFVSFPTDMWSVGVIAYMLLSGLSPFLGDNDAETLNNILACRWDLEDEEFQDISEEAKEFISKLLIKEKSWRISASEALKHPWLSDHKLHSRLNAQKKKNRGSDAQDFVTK

[7] = target: AP2-associated protein kinase 1 (Homo sapiens) (UniProt Q2M2I8); experiment: Binding affinity to AAK1 assessed as change in thermal denaturation at 10 uM by thermal stability shift assay; outline: as §2
[8] = target: Dual specificity protein kinase CLK1 (Homo sapiens) (UniProt P49759); experiment: Binding affinity to CLK1 assessed as change in thermal denaturation at 10 uM by thermal stability shift assay; outline: as §2
[9] = target: Serine/threonine-protein kinase pim-3 (Homo sapiens, UniProt Q86V86); experiment: Binding affinity to PIM3 assessed as change in thermal denaturation at 10 uM by thermal stability shift assay; outline: as §2
[10] = target: T3, Serine/threonine-protein kinase 17B (Homo sapiens) (UniProt O94768); experiment: Binding affinity to DRAK2 assessed as change in thermal denaturation at 10 uM by thermal stability shift assay; outline: as §2
T3 sequence (whole entry): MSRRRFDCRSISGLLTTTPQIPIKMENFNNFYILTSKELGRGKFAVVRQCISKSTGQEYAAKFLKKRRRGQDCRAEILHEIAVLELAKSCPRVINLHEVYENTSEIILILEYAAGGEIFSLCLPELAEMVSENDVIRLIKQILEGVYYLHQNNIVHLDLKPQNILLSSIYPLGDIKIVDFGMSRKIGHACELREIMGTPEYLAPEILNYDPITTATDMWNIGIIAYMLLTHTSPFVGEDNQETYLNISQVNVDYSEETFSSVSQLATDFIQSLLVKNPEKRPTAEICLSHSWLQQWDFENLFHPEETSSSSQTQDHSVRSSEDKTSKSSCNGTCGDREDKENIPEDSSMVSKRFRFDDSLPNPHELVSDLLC

[11] = target: Death-associated protein kinase 3 (Homo sapiens) (UniProt O43293); experiment: Binding affinity to N-terminus His6-tagged DAPK3 expressed in Escherichia coli BL21 (DE3) cells coexpressing pCOEX assessed as change in thermal denaturation at 10 uM by thermal stability shift assay
Outline: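 DAPK3 was expressed in E. coli grown in TB with kanamycin and chloramphenicol at 37 °C, cooled to 25 °C, and induced with 0.5 mM IPTG. Binding was read as thermal-shift ΔTm in °C.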

[12] = target: T4, Cyclin-G-associated kinase (Homo sapiens) (UniProt O14976); experiment: Binding affinity to GAK assessed as change in thermal denaturation at 10 uM by thermal stability shift assay; outline: as §2
T4 sequence (whole entry): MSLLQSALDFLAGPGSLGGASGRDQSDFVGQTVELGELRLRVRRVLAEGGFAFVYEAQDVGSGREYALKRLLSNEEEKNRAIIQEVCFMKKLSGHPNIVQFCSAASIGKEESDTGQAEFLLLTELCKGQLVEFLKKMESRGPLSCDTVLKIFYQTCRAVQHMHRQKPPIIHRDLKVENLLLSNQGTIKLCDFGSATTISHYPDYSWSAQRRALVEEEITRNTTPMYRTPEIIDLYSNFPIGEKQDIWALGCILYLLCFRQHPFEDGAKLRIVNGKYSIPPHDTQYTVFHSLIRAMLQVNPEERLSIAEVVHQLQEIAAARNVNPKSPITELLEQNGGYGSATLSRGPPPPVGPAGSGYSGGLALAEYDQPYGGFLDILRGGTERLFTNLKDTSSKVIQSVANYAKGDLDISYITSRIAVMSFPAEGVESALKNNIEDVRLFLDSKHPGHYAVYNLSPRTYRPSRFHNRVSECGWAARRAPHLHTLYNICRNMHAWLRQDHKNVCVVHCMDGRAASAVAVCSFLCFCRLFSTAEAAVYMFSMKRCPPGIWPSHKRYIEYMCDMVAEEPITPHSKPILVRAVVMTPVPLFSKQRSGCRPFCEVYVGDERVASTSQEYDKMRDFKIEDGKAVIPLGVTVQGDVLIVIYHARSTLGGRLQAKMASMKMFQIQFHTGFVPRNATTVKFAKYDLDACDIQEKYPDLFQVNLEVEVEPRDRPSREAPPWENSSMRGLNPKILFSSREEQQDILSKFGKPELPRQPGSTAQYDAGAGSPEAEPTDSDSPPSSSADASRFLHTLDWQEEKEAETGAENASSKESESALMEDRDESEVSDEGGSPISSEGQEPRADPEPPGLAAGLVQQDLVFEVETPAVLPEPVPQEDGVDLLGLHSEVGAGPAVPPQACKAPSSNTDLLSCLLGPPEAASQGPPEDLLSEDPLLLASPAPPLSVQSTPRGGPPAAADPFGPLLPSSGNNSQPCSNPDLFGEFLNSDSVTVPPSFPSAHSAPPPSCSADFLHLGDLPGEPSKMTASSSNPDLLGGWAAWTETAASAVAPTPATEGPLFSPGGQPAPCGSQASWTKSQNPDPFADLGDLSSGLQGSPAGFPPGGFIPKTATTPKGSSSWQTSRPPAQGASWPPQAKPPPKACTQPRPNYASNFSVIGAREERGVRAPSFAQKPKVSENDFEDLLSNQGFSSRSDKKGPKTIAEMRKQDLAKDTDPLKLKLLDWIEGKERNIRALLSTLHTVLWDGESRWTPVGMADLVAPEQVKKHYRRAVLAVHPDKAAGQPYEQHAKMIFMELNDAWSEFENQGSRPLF

[13] = target: Serine/threonine-protein kinase pim-1 (Homo sapiens, UniProt P11309); experiment: Binding affinity to PIM1 assessed as change in thermal denaturation at 10 uM by thermal stability shift assay; outline: as §2
Chain of Serine/threonine-protein kinase pim-1 (P11309 whole entry, looked up): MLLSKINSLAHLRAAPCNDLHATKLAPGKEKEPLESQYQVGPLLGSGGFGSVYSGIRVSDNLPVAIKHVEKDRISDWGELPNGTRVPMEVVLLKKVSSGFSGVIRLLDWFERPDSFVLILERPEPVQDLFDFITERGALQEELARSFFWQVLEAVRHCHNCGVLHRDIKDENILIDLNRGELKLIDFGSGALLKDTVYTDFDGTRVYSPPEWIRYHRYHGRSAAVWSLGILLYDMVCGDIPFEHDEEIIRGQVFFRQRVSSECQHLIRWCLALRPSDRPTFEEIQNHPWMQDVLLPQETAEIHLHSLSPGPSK

Chain of Dual specificity protein kinase CLK4 (Homo sapiens) (Q9HAZ1 whole entry, looked up): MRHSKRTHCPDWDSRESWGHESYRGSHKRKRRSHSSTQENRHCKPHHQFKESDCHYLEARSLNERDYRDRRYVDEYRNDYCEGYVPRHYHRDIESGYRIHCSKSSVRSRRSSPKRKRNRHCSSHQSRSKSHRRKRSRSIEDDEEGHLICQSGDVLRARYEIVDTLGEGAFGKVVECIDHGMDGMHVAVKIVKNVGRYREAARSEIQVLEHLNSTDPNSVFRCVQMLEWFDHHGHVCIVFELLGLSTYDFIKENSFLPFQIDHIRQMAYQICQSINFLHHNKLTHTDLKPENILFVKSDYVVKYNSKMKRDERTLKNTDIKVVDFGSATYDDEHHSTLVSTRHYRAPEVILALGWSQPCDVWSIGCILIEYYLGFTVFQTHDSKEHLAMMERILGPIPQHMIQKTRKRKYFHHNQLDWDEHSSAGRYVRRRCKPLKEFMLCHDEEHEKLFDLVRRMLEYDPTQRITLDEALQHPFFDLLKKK
Chain of Dual specificity protein kinase CLK1 (Homo sapiens) (P49759 whole entry, looked up): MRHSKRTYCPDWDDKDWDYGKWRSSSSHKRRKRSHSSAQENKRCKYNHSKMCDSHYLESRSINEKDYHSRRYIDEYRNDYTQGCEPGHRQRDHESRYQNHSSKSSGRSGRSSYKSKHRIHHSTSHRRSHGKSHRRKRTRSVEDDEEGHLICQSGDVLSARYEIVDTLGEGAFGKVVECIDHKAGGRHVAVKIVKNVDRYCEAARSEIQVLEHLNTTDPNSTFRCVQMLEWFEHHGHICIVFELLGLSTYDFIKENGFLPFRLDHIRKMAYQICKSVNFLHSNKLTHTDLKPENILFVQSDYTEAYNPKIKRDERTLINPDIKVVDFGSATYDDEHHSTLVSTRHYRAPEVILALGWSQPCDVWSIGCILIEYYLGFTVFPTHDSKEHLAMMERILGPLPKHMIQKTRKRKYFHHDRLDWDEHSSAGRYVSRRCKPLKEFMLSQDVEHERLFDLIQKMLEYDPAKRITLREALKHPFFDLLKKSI
Chain of Casein kinase II subunit alpha' (Homo sapiens) (P19784 whole entry, looked up): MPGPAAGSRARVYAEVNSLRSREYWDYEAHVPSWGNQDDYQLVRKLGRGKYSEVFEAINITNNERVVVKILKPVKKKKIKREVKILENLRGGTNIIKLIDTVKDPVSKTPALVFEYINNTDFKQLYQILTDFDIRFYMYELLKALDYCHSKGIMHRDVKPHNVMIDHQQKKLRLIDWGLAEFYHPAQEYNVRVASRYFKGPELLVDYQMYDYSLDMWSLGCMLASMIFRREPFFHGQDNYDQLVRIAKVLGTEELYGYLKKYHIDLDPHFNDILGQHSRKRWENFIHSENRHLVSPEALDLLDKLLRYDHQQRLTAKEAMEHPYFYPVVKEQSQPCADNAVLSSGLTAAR
Chain of AP2-associated protein kinase 1 (Homo sapiens) (Q2M2I8 whole entry, looked up): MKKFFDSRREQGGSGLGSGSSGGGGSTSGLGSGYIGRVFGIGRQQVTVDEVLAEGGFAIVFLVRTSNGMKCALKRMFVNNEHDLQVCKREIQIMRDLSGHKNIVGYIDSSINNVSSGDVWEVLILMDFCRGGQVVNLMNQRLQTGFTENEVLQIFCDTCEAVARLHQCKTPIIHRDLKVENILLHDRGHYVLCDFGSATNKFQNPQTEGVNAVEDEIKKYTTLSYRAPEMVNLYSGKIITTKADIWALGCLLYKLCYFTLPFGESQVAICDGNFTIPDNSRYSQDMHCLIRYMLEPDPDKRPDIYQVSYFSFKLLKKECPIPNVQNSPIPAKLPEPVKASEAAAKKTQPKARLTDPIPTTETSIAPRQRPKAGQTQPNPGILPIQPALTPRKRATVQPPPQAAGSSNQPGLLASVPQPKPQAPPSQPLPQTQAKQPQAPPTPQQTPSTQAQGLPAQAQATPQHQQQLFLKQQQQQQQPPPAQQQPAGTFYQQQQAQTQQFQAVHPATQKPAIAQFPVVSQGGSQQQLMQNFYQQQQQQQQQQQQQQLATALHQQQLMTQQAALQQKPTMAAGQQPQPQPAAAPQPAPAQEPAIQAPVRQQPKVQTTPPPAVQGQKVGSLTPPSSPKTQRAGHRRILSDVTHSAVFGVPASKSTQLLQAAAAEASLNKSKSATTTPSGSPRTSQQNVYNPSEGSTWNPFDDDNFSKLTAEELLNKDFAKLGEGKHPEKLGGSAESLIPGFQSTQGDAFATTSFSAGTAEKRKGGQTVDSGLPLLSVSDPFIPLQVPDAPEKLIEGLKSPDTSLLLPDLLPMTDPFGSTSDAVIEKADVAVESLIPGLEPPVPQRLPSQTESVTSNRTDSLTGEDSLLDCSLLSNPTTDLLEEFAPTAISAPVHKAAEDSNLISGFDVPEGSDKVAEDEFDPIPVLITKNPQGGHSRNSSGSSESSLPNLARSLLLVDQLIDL
Chain of Death-associated protein kinase 3 (Homo sapiens) (O43293 whole entry, looked up): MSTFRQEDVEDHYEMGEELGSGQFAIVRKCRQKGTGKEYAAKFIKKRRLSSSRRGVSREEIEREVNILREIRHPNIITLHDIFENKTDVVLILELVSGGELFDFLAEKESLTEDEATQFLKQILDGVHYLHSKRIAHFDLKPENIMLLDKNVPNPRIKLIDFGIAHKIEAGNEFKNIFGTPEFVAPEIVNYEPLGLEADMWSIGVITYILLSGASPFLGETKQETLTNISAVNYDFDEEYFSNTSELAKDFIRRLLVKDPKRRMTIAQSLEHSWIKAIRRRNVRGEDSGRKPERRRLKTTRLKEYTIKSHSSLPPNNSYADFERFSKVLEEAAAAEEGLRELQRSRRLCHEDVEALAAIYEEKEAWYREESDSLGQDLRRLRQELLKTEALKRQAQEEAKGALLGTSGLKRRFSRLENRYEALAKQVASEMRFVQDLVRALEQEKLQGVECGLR

| IC50 (MV4-11) | IC50 (MOLM-13) | IC50 (K562) | ΔTm [3] | ΔTm [4] | ΔTm [5] | ΔTm [6] | ΔTm [7] | ΔTm [8] | ΔTm [9] | ΔTm [10] | ΔTm [12] | ΔTm [13] | Structure (SMILES) | IC50 [1] | IC50 [2] | ΔTm [11] |
| --- | --- | --- | --- | --- | --- | --- | --- | --- | --- | --- | --- | --- | --- | --- | --- | --- |
| 0.4 µM | 0.3 µM | 8 µM | – | – | – | – | – | – | – | – | – | – | CC(=O)c1cccc(-c2cnc3ccc(NCC4CC4)nn23)c1 | 6 µM | 8.8 µM | – |
| – | – | – | 1.1 °C | 0.8 °C | 3 °C | 0.5 °C | 1.7 °C | 4 °C | 4 °C | 2.9 °C | 0.9 °C | 4.7 °C | Cn1c2c(c3ccc(Cl)c(Cl)c31)C(C#N)C1(CCCCC1)NC2=O (racemic) | – | – | 4.7 °C |
